The results in this text go back to ChEMBL document CHEMBL1269010, “Phenolic bis-styrylbenzenes as β-amyloid binding ligands and free radical scavengers” (J Med Chem, 2010).

One may read the IC50 as the concentration needed to halve the response being measured. Usually Kd stands for the equilibrium constant for the complex coming apart.

Molecules are shown by their SMILES. Calls of active or inactive are those of the source. No cut-off for these calls is given here.

Experiment [1] deals with Radical scavenging activity. In words: Antioxidant activity assessed as DPPH radical scavenging activity by spectrophotometric analysis. It is filed as functional. The gist of the method: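 DPPH (100 μM) in MeOH mixed with test compound from 0 nM to 5 mM; compounds came from ~15 mM DMSO stocks diluted in MeOH. Loss of absorbance at 517 nm read on a plate reader. Each concentration run in triplicate; IC50 taken from a sigmoidal dose-response fit.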
On the technique in general: The DPPH test is a chemical assay of radical scavenging.

The nature of experiment [2]: Binding affinity to aggregated amyloid beta (1 to 40) by fluorescence titration analysis.
For experiment [3], the species on record is Mus musculus. In words: Binding affinity to beta-amyloid plaque in APP/PS1 transgenic mouse brain assessed as signal-to-noise ratio after 30 mins by DAPI staining. Type of experiment: tissue-based. A digest of the protocol:
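Eleven-month-old APP/PS1 mice (Tg2576 × PS1 M146L 6.1) perfusion-fixed with 4% paraformaldehyde; cryosections 10 μm, three per concentration. Stained 30 min with 50 μM compound in 9:1 PBS/EtOH, then washed in 75% EtOH, 95% EtOH and xylene. Imaged through a DAPI filter; S/N taken from five plaque versus five background regions across three plaques per section.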

The test system of experiment [4] is Mus musculus. In words: In vivo binding affinity to beta-amyloid plaque in mouse hippocampus dentate gyrus region at 50 mg/kg, ip after 48 hrs. Type of experiment: functional, organism-based. Also noted: dose 50 mg/kg.
For experiment [5], the system named is Mus musculus. In words: In vivo binding affinity to beta-amyloid plaque in PDAPP transgenic mouse hippocampus dentate gyrus region at 50 mg/kg, ip after 48 hrs. Type of experiment: functional, organism-based. Also noted: dose 50 mg/kg. A digest of the protocol:
(§1)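 Ten-month-old PDAPP mice given a single 50 mg/kg ip dose, vehicle 10% DMSO/PBS, with vehicle-only animals as control. Perfused with 4% PFA at 48 h; brain sections postfixed in 4% PFA for 5 min and mounted. CA1 and dentate gyrus plaques imaged by fluorescence microscopy at 10× and 40×.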

The target in experiment [6] is Amyloid-beta precursor protein (Homo sapiens) (UniProt P05067). In words: Binding affinity to beta-amyloid plaque in brain of patient with Alzheimer's disease after 30 mins by fluorescence microscopy. Type of experiment: tissue-based. A digest of the protocol:
(§2)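 Frozen sections (10 μm) of human AD brain and age-matched control brain. Stained 30 min with 50 μM compound in 9:1 PBS/EtOH, washed in 75% EtOH, 95% EtOH and xylene, then fluorescence-imaged through a DAPI filter.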

For experiment [7] the target is unchanged. Kind of experiment: Binding affinity to beta-amyloid plaque in normal human brain after 30 mins by fluorescence microscopy. It is filed as tissue-based. A digest of the protocol: as §2
In experiment [8] the test system is Mus musculus. In words: In vivo binding affinity to beta-amyloid plaque in PDAPP transgenic mouse hippocampus CA1 region at 50 mg/kg, ip after 48 hrs. Type of experiment: functional, organism-based. Also noted: dose 50 mg/kg. A digest of the protocol:
as §1

Amyloid-beta precursor protein (Homo sapiens), sequence (P05067 whole entry): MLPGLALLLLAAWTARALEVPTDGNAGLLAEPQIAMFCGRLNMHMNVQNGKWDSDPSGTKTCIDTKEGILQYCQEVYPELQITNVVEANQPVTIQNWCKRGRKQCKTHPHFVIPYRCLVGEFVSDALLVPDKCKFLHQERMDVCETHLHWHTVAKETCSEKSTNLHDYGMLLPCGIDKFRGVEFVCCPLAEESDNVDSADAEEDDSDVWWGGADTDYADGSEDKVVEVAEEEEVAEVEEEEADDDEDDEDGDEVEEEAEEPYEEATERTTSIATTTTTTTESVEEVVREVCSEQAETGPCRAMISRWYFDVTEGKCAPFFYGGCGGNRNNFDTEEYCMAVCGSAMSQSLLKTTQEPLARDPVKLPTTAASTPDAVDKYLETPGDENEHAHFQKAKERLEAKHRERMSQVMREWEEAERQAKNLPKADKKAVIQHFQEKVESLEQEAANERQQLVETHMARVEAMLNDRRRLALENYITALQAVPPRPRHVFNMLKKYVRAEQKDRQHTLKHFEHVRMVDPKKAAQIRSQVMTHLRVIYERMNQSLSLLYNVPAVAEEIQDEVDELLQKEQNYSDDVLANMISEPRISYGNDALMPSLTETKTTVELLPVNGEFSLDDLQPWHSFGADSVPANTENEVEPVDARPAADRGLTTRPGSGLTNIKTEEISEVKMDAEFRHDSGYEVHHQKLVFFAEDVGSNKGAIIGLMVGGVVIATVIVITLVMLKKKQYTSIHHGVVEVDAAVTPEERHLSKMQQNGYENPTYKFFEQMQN

Take `Oc1ccc(/C=C/c2ccc(/C=C/c3cccc(O)c3)cc2)cc1`: the IC50 in experiment [1] came to 3.5 µM. Moreover, the Kd in experiment [2] came out at 3500 nM. Besides, the Ratio in experiment [3] was 9.
The corresponding values for `Oc1cccc(/C=C/c2ccc(/C=C/c3ccc(O)c(O)c3)cc2)c1` are 9.1 µM, 200 nM and 5.6.
As for `Oc1ccc(/C=C/c2ccccc2/C=C/c2ccc(O)cc2)cc1`, the IC50 in experiment [1] worked out at 4 µM. In experiment [2], this compound showed an equilibrium dissociation constant (Kd) of 6300 nM. Besides, in experiment [3], the Ratio came to 5.1.
For the compound `Oc1ccc(/C=C/c2ccc(/C=C/c3ccc(O)cc3)cc2)cc1`, the half-inhibitory concentration (IC50) in experiment [1] is 3.1 µM. Moreover, the outcome in experiment [4] and in experiment [7] was inactive. The compound also registered a dissociation constant (Kd) in experiment [2] of 9.5 nM. The Ratio in experiment [3] was found to be 14. For the same compound, the result in experiment [5], in experiment [6] and in experiment [8] was Active.
With `Oc1ccccc1/C=C/c1ccc(/C=C/c2ccccc2O)cc1`, the half-inhibitory concentration (IC50) in experiment [1] turned out to be 4 µM. In addition, the Kd in experiment [2] was 800 nM. Further, the Ratio in experiment [3] amounted to 11.
Take `Oc1ccc(/C=C/c2cccc(/C=C/c3ccc(O)cc3)c2)cc1`: in experiment [1], the IC50 turned out to be 3.4 µM. This compound also displayed a Kd in experiment [2] of 2500 nM. The Ratio in experiment [3] amounted to 3.1.
Regarding `Oc1ccc(/C=C/c2ccc(/C=C/c3ccccc3)cc2)cc1`, in experiment [1], the half-inhibitory concentration (IC50) was determined as 5.6 µM. This compound also had a Kd in experiment [2] of 160 nM. The Ratio in experiment [3] was determined as 8.1.
Consider `Oc1ccc(/C=C/c2cc(O)cc(O)c2)cc1` [RESVERATROL], for which the concentration for half-maximal inhibition (IC50) in experiment [1] is 62 µM.
On the same count and under the same terms, the same measure for `O=c1c(O)c(-c2ccc(O)c(O)c2)oc2cc(O)cc(O)c12` [QUERCETIN]: 1.3 µM.
For `Oc1ccc(/C=C/c2ccc(/C=C/c3cc(O)cc(O)c3)cc2)cc1`, in experiment [1], the IC50 was 4.5 µM. This compound also returned an equilibrium dissociation constant (Kd) in experiment [2] of 190 nM. Further, the Ratio in experiment [3] was found to be 3.8.
The corresponding values for `Oc1ccc(C#Cc2ccc(C#Cc3ccc(O)cc3)cc2)cc1` are 45 µM, 54 nM and 5.9.
In the case of `Oc1cc(O)cc(/C=C/c2ccc(/C=C/c3cc(O)cc(O)c3)cc2)c1`, the IC50 in experiment [1] was 5.1 µM. The result in experiment [4] and in experiment [7] was inactive. The compound also showed a Kd in experiment [2] of 160 nM. For the same compound, the Ratio in experiment [3] is 9.6. For the same compound, the result in experiment [5], in experiment [6] and in experiment [8] was Active.
Regarding `Oc1cccc(/C=C/c2ccc(/C=C/c3cccc(O)c3)cc2)c1`, the 50% inhibitory concentration (IC50) in experiment [1] was greater than 100 µM. Further, the outcome in experiment [4] and in experiment [7] was inactive. The compound also yielded a Kd in experiment [2] of 5.3 nM. In experiment [3], the Ratio was 9.6. Also, the result in experiment [5], in experiment [6] and in experiment [8] was Active.
Regarding `Oc1ccc(/C=C/c2ccc(/C=C/c3ccc(O)c(O)c3)cc2)cc1`, the IC50 in experiment [1] was greater than 100 µM. Also, the affinity in experiment [2], expressed as Kd, was 260 nM. Besides, the Ratio in experiment [3] was 9.1.
On the same counts, the results for `Oc1ccc(/C=C/c2ccc(O)cc2)cc1` [TRANS-4,4'-DIHYDROXYSTILBENE] are 1.8 µM, 9200 nM and 5.2.
